Source: ChEMBL document CHEMBL2384915, “Design, synthesis and biological evaluation of novel 3,4,5-trisubstituted aminothiophenes as inhibitors of p53-MDM2 interaction. Part 2” (Bioorg Med Chem, 2013)
pIC50, pKi: −log10 of the molar value.

Legend:
PC-3 = assay: Cytotoxicity against human p53 deficient PC3 cells after 72 hrs by SRB assay; assay type: functional, cell-based; details: PC-3, 72 h
How it was run: (§1)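 Seeded cells cultured overnight, then exposed to serial compound concentrations for 72 h. Fixed with 10% (w/v) TCA at 4 °C for 1 h, stained 30 min with 0.4% SRB in 1% acetic acid, washed with 1% acetic acid, and bound dye extracted with unbuffered Tris base. Absorbance read at 515 nm; inhibition computed versus untreated controls. IC50 derived by Logit method, mean of at least two independent tests.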

[1] = target: Tumour suppressor p53/oncoprotein Mdm2 (Homo sapiens, UniProt Q00987); assay: (§2) Inhibition of p53/MDM2 (1 to 118) (unknown origin) interaction after 1 hr by fluorescence polarization assay; assay type: protein assay
A549 [2] = assay: Cytotoxicity against human A549 cells expressing wild type p53 after 72 hrs by SRB assay; assay type: functional, cell-based; details: A549, 72 h; how it was run: as §1
[3] = target: Tumour suppressor p53/oncoprotein Mdm2 (Homo sapiens, UniProt P04637+Q00987); assay: as §2; assay type: protein assay
A549 [4] = assay: Selectivity ratio of IC50 for human p53 deficient PC3 cells to IC50 for human A549 cells expressing wild type p53; assay type: functional

Chain of Tumour suppressor p53/oncoprotein Mdm2 (Homo sapiens, UniProt P04637+Q00987) (P04637 whole entry): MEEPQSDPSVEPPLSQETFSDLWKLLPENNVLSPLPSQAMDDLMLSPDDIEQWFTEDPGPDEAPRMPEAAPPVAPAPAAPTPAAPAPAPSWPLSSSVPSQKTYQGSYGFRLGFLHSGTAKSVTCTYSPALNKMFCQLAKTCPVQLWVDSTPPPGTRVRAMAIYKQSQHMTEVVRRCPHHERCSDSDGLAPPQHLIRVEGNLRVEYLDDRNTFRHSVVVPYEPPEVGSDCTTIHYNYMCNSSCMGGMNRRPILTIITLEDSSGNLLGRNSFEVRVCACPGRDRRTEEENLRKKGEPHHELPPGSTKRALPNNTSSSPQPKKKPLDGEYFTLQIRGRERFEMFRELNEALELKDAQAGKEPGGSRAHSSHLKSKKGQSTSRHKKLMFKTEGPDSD
Chain of Tumour suppressor p53/oncoprotein Mdm2 (Homo sapiens, UniProt P04637+Q00987) (Q00987 whole entry): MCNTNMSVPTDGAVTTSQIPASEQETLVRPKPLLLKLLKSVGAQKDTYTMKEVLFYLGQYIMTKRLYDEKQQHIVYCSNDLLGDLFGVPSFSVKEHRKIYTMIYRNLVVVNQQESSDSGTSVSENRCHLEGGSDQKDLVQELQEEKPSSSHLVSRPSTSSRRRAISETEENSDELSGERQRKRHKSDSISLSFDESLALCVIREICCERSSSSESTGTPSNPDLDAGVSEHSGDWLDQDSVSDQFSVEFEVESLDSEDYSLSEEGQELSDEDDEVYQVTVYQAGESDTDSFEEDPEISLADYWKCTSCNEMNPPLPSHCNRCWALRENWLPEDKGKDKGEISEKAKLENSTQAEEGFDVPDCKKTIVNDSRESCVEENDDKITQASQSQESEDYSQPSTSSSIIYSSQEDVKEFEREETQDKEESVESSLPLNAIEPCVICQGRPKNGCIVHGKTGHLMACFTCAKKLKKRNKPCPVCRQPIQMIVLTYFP
Chain of Tumour suppressor p53/oncoprotein Mdm2 (Homo sapiens, UniProt Q00987) (P04637 whole entry): as the sequence (P04637 whole entry) above
Chain of Tumour suppressor p53/oncoprotein Mdm2 (Homo sapiens, UniProt Q00987) (Q00987 whole entry): as the sequence (Q00987 whole entry) above

## Nc1sc(-c2ccccc2)c(-c2ccc(Cl)cc2)c1C(=O)N1CCOCC1
PC-3
  pIC50: 4.53
[1]
  pKi: 6.55
A549 [2]
  pIC50: 4.85

## Nc1sc(-c2ccc([N+](=O)[O-])cc2)c(-c2ccc(Cl)cc2)c1C(=O)N1CCOCC1
PC-3
  pIC50: < 4.30
[3]
  Ki: Not Active
A549 [2]
  pIC50: 4.78

## Clc1ccc(-c2sc3ncnc(NC4CCCCC4)c3c2-c2ccc(Cl)cc2)cc1
PC-3
  pIC50: < 4.30
A549 [2]
  pIC50: < 4.30

## Nc1sc(-c2ccc(F)cc2)c(-c2ccc(Cl)cc2)c1C(=O)NCc1ccccc1
PC-3
  pIC50: 4.59
[1]
  pKi: 6.22
A549 [2]
  pIC50: 5.00

## COc1ccc(C2=N[C@@H](c3ccc(Cl)cc3)[C@@H](c3ccc(Cl)cc3)N2C(=O)N2CCNC(=O)C2)c(OC(C)C)c1 [NUTLIN-3]
PC-3
  pIC50: 4.70
A549 [2]
  pIC50: 5.34

## Nc1sc(-c2ccc([N+](=O)[O-])cc2)c(-c2ccc(Cl)cc2)c1C(=O)N1CCCC1
PC-3
  pIC50: 4.37
[3]
  Ki: Not Active
A549 [2]
  pIC50: 4.97

## Nc1sc(-c2ccc(Br)cc2)c(-c2ccc(Cl)cc2)c1C(=O)N1CCOCC1
PC-3
  pIC50: < 4.30
[1]
  pKi: 5.83
A549 [4]
  Ratio IC50: >5
A549 [2]
  pIC50: 5.13

## Nc1[nH]c(-c2ccc(Cl)cc2)c(-c2ccc(Cl)cc2)c1C(=O)NC1CC1
PC-3
  pIC50: 4.71
[1]
  pKi: 6.28
A549 [2]
  pIC50: 5.34

## CC(C)(C)NC(=S)c1c(N)sc(-c2ccc(Cl)cc2)c1-c1ccc(Cl)cc1
PC-3
  pIC50: 4.47
[1]
  pKi: 6.24
A549 [2]
  pIC50: < 4.30

## Nc1sc(-c2ccc(Br)cc2)c(-c2ccc(Cl)cc2)c1C(=O)NC1CC1
PC-3
  pIC50: 4.43
[1]
  pKi: 5.66
A549 [2]
  pIC50: < 4.30

## Nc1sc(-c2ccc([N+](=O)[O-])cc2)c(-c2ccc(Cl)cc2)c1C(=O)NC1CCCCC1
PC-3
  pIC50: 4.59
[3]
  Ki: Not Active
A549 [2]
  pIC50: 4.82

## Nc1sc(-c2ccccc2)c(-c2ccc(Cl)cc2)c1C(=O)NC1CC1
PC-3
  pIC50: 4.77
[1]
  pKi: 6.20
A549 [2]
  pIC50: 5.37

## O=C1CC(c2ccco2)c2c(sc(-c3ccc(Cl)cc3)c2-c2ccc(Cl)cc2)N1 (stereo unspecified)
PC-3
  pIC50: < 4.30
A549 [2]
  pIC50: 4.59

## Clc1ccc(-c2sc3ncnc(NC4CC4)c3c2-c2ccc(Cl)cc2)cc1
PC-3
  pIC50: < 4.30
A549 [2]
  pIC50: 4.37

## Nc1sc(-c2ccc(Cl)cc2)c(-c2ccc(Cl)cc2)c1C(=O)NC1CCCCC1
PC-3
  pIC50: 5.14
A549 [2]
  pIC50: 5.62

## Nc1sc(-c2ccc(Cl)cc2)c(-c2ccc(Cl)cc2)c1C(=O)N1CCCC1
PC-3
  pIC50: 5.21
A549 [2]
  pIC50: 6.05

## Clc1ccc(-c2sc3ncnc(N4CCOCC4)c3c2-c2ccc(Cl)cc2)cc1
PC-3
  pIC50: < 4.30
A549 [2]
  pIC50: < 4.30

## Nc1sc(-c2ccc(Br)cc2)c(-c2ccc(Cl)cc2)c1C(=O)NCc1ccccc1
PC-3
  pIC50: < 4.30
[1]
  pKi: 6.12
A549 [2]
  pIC50: 4.73

## Nc1sc(-c2ccc(Cl)cc2)c(-c2ccc(Cl)cc2)c1C(=S)NC1CCCC1
PC-3
  pIC50: 4.54
[1]
  pKi: 6.77
A549 [2]
  pIC50: 4.66

## Nc1sc(-c2ccc([N+](=O)[O-])cc2)c(-c2ccc(Cl)cc2)c1C(=O)N1CCCCC1
[3]
  Ki: Not Active

## CCOC(=O)c1c(N)[nH]c(-c2ccc(Cl)cc2)c1-c1ccc(Cl)cc1
PC-3
  pIC50: 4.79
[1]
  pKi: 5.91
A549 [4]
  Ratio IC50: >5
A549 [2]
  pIC50: 5.60

## Nc1sc(-c2ccc(Br)cc2)c(-c2ccc(Cl)cc2)c1C(=O)NC1CCCCC1
PC-3
  pIC50: 4.55
[1]
  pKi: 5.97
A549 [2]
  pIC50: 5.02

## Nc1sc(-c2ccc(Cl)cc2)c(-c2ccc(Cl)cc2)c1C(=S)NC1CCCCC1
PC-3
  pIC50: 4.56
[1]
  pKi: 6.49
A549 [2]
  pIC50: 5.13

## Nc1sc(-c2ccc(F)cc2)c(-c2ccc(Cl)cc2)c1C(=O)N1CCOCC1
PC-3
  pIC50: 4.60
[1]
  pKi: 6.66
A549 [2]
  pIC50: 4.90

## Nc1sc(-c2ccc(Br)cc2)c(-c2ccc(Cl)cc2)c1C(=O)N1CCCC1
PC-3
  pIC50: 4.43
[1]
  pKi: 6.12
A549 [4]
  Ratio IC50: >5
A549 [2]
  pIC50: 5.13

## Nc1sc(-c2ccccc2)c(-c2ccc(Cl)cc2)c1C(=O)N1CCCC1
PC-3
  pIC50: 4.65
[1]
  pKi: 5.71
A549 [2]
  pIC50: 5.24

## O=C1CC(c2cccs2)c2c(sc(-c3ccc(Cl)cc3)c2-c2ccc(Cl)cc2)N1 (stereo unspecified)
PC-3
  pIC50: < 4.30
A549 [2]
  pIC50: 4.69

## Nc1sc(-c2ccccc2)c(-c2ccc(Cl)cc2)c1C(=O)NCc1ccccc1
PC-3
  pIC50: 4.64
[1]
  pKi: 5.94
A549 [2]
  pIC50: 5.07

## Nc1sc(-c2ccc(F)cc2)c(-c2ccc(Cl)cc2)c1C(=O)NC1CC1
PC-3
  pIC50: 4.55
[1]
  pKi: 6.47
A549 [4]
  Ratio IC50: >5
A549 [2]
  pIC50: 5.52

## COC(=O)c1c(N)sc(-c2ccc(Cl)cc2)c1-c1ccc(Cl)cc1
PC-3
  pIC50: 5.56
A549 [2]
  pIC50: 5.30

## Nc1sc(-c2ccc([N+](=O)[O-])cc2)c(-c2ccc(Cl)cc2)c1C(=O)NC1CC1
[3]
  Ki: Not Active

## O=C1CC(c2ccccc2)c2c(sc(-c3ccc(Cl)cc3)c2-c2ccc(Cl)cc2)N1 (stereo unspecified)
PC-3
  pIC50: < 4.30
A549 [2]
  pIC50: 4.76

## Nc1sc(-c2ccc(Cl)cc2)c(-c2ccc(Cl)cc2)c1C(=S)NC1CC1
PC-3
  pIC50: 4.66
[1]
  pKi: 7.07
A549 [2]
  pIC50: 5.08

## Nc1sc(-c2ccc(F)cc2)c(-c2ccc(Cl)cc2)c1C(=O)N1CCCC1
PC-3
  pIC50: 4.69
[1]
  pKi: 5.91
A549 [2]
  pIC50: 4.73

## Nc1sc(-c2ccc(Cl)cc2)c(-c2ccc(Cl)cc2)c1C(=O)NC1CC1
PC-3
  pIC50: 5.43
A549 [2]
  pIC50: 5.71

## Clc1ccc(-c2sc3ncnc(N4CCCCC4)c3c2-c2ccc(Cl)cc2)cc1
PC-3
  pIC50: < 4.30
A549 [2]
  pIC50: < 4.30
